Laboratory results taken from PubChem BioAssay AID1765 (Sanford-Burnham Center for Chemical Genomics, 2009).
Activity calls are given as the source filed them.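 The calls were made as follows: active = maximal cell kill higher at a 0.156 ng/ml dose of TRAIL, the death-signal protein, than with no TRAIL; inactive = the rest.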

Key:
[1] = TRAIL dependence of compound-driven PPC-1 killing – cell-based, ATPlite luminescence, 24 h, mechanism study for TRAIL sensitizer project, dose response (AID 1765); conditions: PPC-1 cytotoxicity with TRAIL, ATPLite luminescence, 24 h
Outline: (§1)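 Assay system – PPC-1 cells · Probe or stimulus – TRAIL at 0.156 ng/mL, or no TRAIL (0 ng/mL) · Compound – 2-fold series from 10 µM, 0.5% DMSO · Times – compound pre-incubation 4 h before TRAIL, then 24 h TRAIL exposure · Technique – ATP-based luminescence with ATPlite reagent · Control set – 10 µM doxorubicin with TRAIL as full-kill reference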

[2] = tested on: PPC-1 cytotoxicity with TRAIL, ATPLite luminescence, 24 h; assay: as above
Outline: as §1

[3] = measured here: max cytotoxicity with TRAIL
[4] = measured here: max cytotoxicity without TRAIL
[5] = measured here: cytotoxicity without TRAIL

Structure (SMILES): CSc1nc(-c2ccc(C)cc2)nc(C(Cl)Cl)n1
- maximal effect [1, 3]: 94.5%
- maximal effect [1, 4]: 50.4%
- EC50 [2]: 1000 nM
- EC50 [2, 5]: 810 nM

Structure (SMILES): CCSc1nc(-c2ccccc2)nc(C(Cl)Cl)n1
- maximal effect [1, 3]: 46.7%
- maximal effect [1, 4]: 34.2%
- EC50 [2]: 2580 nM
- EC50 [2, 5]: 2500 nM

Structure (SMILES): CSc1nc(-c2ccccc2)nc(C(Cl)Cl)n1
- EC50 [2]: > 10000 nM (inactive)
- EC50 [2, 5]: > 10000 nM
